Assay results published in ChEMBL document CHEMBL1137306, “Evaluation of 3-carboxy-4(1H)-quinolones as inhibitors of human protein kinase CK2” (J Med Chem, 2006).

Legend:
[1] = target: T1, Casein kinase II (Homo sapiens) (UniProt P67870+P68400+P19784); assay: Residual activity of human CK2 at 30 uM; type: protein-complex assay
Casein kinase II [2] = target: T2, Casein kinase II (Homo sapiens, UniProt P19784+P67870+P68400); assay: Inhibition of human CK2; type: protein-complex assay
[3] = target: Mitogen-activated protein kinase 10 (Homo sapiens) (UniProt P53779); assay: Residual activity of JNK3 at 10 uM in presence of 100 uM ATP relative to control
Sequence of Mitogen-activated protein kinase 10 (Homo sapiens) (P53779 whole entry): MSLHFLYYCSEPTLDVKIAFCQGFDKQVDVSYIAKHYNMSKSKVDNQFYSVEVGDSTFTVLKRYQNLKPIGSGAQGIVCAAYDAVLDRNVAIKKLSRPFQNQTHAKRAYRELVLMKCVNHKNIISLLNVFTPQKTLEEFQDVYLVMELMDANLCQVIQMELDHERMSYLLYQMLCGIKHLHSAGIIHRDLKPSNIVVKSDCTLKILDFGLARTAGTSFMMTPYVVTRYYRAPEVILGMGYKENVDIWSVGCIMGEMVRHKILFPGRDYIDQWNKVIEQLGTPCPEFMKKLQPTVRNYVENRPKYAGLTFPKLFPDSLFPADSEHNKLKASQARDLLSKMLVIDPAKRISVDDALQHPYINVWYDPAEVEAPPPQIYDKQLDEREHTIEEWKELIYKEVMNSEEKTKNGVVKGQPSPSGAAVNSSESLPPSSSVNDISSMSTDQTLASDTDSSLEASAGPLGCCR

Casein kinase II [4] = target: T2, Casein kinase II; assay: Binding affinity to human CK2 in presence of ATP; type: protein-complex assay
In short: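 Ki obtained from Lineweaver-Burk plots of CK2 activity measured at varied ATP and inhibitor concentrations (inhibitor 0 to 0.5 µM). Activity was read by the radiometric phosphocellulose peptide assay.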

[5] = target: Dual specificity tyrosine-phosphorylation-regulated kinase 1A (Homo sapiens) (UniProt Q13627); assay: Residual activity of DYRK1a at 10 uM in presence of 100 uM ATP relative to control
[6] = target: Rho-associated protein kinase 1 (Homo sapiens) (UniProt Q13464); assay: Residual activity of ROCK1 at 10 uM in presence of 100 uM ATP relative to control
Sequence of Rho-associated protein kinase 1 (Homo sapiens) (Q13464 2-1354 limits assumed): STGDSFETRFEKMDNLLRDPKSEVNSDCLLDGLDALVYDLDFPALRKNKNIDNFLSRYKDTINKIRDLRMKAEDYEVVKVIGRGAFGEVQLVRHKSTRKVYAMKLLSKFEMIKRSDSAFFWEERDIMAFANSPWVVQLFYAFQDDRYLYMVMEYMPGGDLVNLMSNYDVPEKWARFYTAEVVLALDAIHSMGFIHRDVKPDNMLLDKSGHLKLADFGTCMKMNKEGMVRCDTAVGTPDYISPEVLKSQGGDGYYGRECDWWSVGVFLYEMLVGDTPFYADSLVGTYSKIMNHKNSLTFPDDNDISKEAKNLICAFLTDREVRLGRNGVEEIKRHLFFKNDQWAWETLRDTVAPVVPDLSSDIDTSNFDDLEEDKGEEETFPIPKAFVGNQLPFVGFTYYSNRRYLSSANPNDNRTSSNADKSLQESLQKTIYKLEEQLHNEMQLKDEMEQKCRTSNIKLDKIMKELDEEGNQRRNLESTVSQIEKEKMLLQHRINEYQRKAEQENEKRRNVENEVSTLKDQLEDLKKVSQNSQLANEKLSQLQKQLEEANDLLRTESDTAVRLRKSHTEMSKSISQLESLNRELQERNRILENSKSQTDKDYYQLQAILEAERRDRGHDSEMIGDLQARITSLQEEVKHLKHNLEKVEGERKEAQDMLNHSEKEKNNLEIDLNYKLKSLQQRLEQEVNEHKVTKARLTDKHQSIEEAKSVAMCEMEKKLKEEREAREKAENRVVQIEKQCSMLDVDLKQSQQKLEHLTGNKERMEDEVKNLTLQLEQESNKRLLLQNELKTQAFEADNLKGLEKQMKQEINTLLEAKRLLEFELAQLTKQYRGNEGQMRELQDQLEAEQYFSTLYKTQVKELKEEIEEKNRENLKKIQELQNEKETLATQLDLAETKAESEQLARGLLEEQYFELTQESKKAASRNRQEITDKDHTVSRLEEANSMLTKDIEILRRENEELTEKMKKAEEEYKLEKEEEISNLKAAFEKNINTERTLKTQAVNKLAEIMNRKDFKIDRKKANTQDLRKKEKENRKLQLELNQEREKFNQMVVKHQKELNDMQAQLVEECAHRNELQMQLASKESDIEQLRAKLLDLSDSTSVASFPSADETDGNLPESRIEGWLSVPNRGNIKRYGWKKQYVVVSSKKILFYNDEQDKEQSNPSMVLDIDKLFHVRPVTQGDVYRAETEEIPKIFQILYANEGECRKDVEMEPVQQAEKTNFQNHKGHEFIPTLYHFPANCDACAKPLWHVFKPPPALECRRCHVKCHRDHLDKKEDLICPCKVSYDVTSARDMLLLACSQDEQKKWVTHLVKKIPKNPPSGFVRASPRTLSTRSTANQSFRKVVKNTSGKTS

[7] = target: Cyclin-dependent kinase 5 (Homo sapiens) (UniProt Q00535); assay: Residual activity of CDK5 at 10 uM in presence of 100 uM ATP relative to control
Sequence of Cyclin-dependent kinase 5 (Homo sapiens) (Q00535 whole entry, looked up): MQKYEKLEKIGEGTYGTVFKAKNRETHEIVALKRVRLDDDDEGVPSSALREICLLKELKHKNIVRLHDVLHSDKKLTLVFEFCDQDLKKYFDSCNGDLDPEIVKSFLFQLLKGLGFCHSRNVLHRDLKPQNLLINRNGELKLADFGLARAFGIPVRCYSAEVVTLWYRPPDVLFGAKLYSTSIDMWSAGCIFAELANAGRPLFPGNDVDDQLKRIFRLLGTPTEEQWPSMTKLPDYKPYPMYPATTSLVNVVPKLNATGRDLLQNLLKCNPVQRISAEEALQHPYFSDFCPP

[8] = target: Glycogen synthase kinase-3 (Homo sapiens) (UniProt P49840+P49841); assay: Residual activity of GSK3 at 10 uM in presence of 100 uM ATP relative to control; type: protein assay
Sequence of Glycogen synthase kinase-3 (Homo sapiens) (P49840 whole entry, looked up): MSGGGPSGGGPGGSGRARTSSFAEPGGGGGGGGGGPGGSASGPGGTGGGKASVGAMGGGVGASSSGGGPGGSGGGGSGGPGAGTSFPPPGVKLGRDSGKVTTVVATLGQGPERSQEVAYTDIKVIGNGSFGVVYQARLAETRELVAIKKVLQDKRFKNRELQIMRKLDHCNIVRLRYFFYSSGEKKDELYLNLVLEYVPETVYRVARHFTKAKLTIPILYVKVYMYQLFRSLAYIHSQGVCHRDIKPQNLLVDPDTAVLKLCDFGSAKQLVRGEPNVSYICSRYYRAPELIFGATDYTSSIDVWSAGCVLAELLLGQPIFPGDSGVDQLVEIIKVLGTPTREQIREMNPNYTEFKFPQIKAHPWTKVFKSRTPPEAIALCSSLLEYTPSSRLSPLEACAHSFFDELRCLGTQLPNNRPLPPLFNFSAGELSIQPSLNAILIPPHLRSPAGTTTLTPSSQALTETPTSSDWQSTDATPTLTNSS
Sequence of Glycogen synthase kinase-3 (Homo sapiens) (P49841 whole entry, looked up): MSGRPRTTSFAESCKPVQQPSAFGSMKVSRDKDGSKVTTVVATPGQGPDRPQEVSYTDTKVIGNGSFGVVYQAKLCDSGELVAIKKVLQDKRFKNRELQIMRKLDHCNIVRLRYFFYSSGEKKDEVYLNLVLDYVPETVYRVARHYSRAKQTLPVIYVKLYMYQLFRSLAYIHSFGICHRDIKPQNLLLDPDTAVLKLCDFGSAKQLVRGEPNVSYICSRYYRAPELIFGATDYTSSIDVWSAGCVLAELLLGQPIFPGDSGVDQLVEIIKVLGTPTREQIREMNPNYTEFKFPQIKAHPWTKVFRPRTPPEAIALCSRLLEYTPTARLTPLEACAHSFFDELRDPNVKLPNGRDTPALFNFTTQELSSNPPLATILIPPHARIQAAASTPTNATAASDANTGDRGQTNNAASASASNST

[9] = target: Tyrosine-protein kinase Lck (Homo sapiens) (UniProt P06239); assay: Residual activity of p56LCK at 10 uM in presence of 100 uM ATP relative to control
[10] = target: T1, Casein kinase II (Homo sapiens); assay: Residual activity of CK2 at 10 uM in presence of 100 uM ATP relative to control; type: protein-complex assay
[11] = target: Ribosomal protein S6 kinase alpha-5 (Homo sapiens) (UniProt O75582); assay: Residual activity of MSK1 at 10 uM in presence of 100 uM ATP relative to control
Sequence of Ribosomal protein S6 kinase alpha-5 (Homo sapiens) (O75582 whole entry, looked up): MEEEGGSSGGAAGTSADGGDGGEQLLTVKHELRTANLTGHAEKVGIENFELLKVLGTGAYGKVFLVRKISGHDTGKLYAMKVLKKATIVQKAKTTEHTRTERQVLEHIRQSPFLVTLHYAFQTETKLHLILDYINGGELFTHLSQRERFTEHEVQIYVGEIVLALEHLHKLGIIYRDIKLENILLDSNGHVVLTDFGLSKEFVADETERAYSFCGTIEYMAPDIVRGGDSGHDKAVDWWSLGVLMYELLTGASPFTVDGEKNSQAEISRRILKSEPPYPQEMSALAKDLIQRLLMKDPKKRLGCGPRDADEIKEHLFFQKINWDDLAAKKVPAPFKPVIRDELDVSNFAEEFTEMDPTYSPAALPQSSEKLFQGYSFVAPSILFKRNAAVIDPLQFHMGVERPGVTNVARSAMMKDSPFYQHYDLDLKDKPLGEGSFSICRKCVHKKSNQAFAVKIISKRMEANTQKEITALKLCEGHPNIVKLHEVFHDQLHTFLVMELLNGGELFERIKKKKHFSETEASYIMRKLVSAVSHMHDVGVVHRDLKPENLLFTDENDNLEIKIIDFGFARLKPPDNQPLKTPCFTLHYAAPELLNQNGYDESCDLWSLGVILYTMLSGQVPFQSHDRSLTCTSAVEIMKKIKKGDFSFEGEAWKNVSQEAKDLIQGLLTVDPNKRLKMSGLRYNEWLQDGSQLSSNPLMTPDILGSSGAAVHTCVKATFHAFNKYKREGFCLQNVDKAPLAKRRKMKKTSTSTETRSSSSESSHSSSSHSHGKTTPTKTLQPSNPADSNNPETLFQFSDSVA

T2 sequence (P67870 whole entry): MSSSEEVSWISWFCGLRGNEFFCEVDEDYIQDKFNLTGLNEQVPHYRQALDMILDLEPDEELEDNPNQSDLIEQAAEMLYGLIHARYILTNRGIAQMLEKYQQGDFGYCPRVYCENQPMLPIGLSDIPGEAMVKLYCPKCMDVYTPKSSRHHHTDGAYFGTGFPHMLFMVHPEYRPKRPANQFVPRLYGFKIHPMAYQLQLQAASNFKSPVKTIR
T2 sequence (P68400 whole entry): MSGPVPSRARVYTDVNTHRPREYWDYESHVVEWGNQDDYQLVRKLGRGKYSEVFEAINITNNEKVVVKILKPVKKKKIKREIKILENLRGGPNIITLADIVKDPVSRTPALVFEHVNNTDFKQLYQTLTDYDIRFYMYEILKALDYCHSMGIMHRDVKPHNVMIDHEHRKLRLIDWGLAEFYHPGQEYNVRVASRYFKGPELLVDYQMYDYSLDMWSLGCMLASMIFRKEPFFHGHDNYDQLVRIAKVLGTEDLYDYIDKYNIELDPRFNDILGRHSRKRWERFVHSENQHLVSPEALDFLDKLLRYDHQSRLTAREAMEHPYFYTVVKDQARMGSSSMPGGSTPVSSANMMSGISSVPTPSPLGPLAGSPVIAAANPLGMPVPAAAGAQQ
T2 sequence (P19784 whole entry): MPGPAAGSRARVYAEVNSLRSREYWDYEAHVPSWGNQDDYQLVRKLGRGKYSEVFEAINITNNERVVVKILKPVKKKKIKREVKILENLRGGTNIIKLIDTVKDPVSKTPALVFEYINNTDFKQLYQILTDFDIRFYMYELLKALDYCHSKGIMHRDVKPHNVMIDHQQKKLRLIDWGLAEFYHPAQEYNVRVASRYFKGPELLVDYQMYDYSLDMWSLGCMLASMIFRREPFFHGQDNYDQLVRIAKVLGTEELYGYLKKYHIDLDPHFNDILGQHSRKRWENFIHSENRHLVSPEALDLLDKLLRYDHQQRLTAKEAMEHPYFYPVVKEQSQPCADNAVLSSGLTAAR

| Compound | Activity [1] [%] | other results |
| --- | --- | --- |
| O=C(O)c1cnc2ccc(Br)cc2c1O | 76 |  |
| O=C(O)c1cnc2ccc(F)cc2c1O | 72 |  |
| Cc1ccc(C)c2c(O)c(C(=O)O)cnc12 | 32 |  |
| O=C(O)c1cnc2cc3c(cc2c1O)OCCO3 | 81 |  |
| O=C(O)c1ccc2ncc(C(=O)O)c(O)c2c1 | 91 |  |
| Cc1ccc2c(c1)c(=O)c(C(=O)O)cn2C | 100 |  |
| CC(C)c1cccc2c(O)c(C(=O)O)cnc12 | 95 |  |
| CC1COc2c(N3CCN(C)CC3)c(F)cc3c(=O)c(C(=O)O)cn1c23 (stereo not given) | 100 |  |
| CCOc1cccc2c(O)c(C(=O)O)cnc12 | 103 |  |
| Cc1ccc2ncc(C(=O)O)c(O)c2c1 | 100 |  |
| O=C(O)c1c[nH]c2c(Cl)c(Cl)ccc2c1=O |  | IC50 (Casein kinase II [2]): 800 nM |
| Cc1cc(C)c2c(c1)c(=O)c(C(=O)O)cn2C | 102 |  |
| O=C(O)c1cnc2c(Cl)c(Cl)ccc2c1O | 12.5 |  |
| O=C(O)c1cnc2c(Cl)cc(Cl)cc2c1O | 64 |  |
| O=C(O)c1cnc2ccc(Oc3ccccc3)cc2c1O | 89 |  |
| CCCCc1ccc2ncc(C(=O)O)c(O)c2c1 | 87 |  |
| CCc1cccc2c(O)c(C(=O)O)cnc12 | 86 |  |
| O=C(O)c1cnc2c(Cl)cccc2c1O | 37 |  |
| Cn1cc(C(=O)O)c(=O)c2ccccc21 | 106 |  |
| O=C(O)c1cnc2c(ccc3ccccc32)c1O | 4.5 | Activity [3]: 81%; Ki (Casein kinase II [4]): 280 nM; Activity [5]: 85%; Activity [6]: 78%; Activity [7]: > 50%; Activity [8]: > 50%; IC50 (Casein kinase II [2]): 1000 nM; Activity [9]: 80%; Activity [10]: 25%; Activity [11]: 89% |
| O=C(O)c1cnc2ccccc2c1O | 103 |  |
| O=C(O)c1cnc2cc(Cl)cc(Cl)c2c1O | 70 |  |

| Compound | Activity [1] [%] | other results |
| --- | --- | --- |
| O=C(O)c1cnc2c(Br)cccc2c1O | 42 |  |
| Cc1ccc2c(O)c(C(=O)O)cnc2c1C | 56 | IC50 (Casein kinase II [2]): ≥ 33000 nM |
| O=C(O)c1ccc2c(O)c(C(=O)O)cnc2c1 | 74 |  |
| CN(C)c1ccc2ncc(C(=O)O)c(O)c2c1 | 75 |  |
| CCCOc1ccc2ncc(C(=O)O)c(O)c2c1 | 80 |  |
| COc1cc(OC)c2ncc(C(=O)O)c(O)c2c1 | 99 |  |
| O=C(O)c1cnc2c(C(=O)O)cccc2c1O | 73 |  |
| O=C(O)c1cnc2c(F)cccc2c1O | 70 |  |
| CCOc1ccc2ncc(C(=O)O)c(O)c2c1 | 107 |  |
| O=C(O)c1cnc2c(Cl)cc(Cl)c(Cl)c2c1O | 2.6 | Activity [3]: 74%; Ki (Casein kinase II [4]): 60 nM; Activity [5]: 35%; Activity [6]: 85%; Activity [7]: > 50%; Activity [8]: > 50%; IC50 (Casein kinase II [2]): 300 nM; Activity [9]: 87%; Activity [10]: 11%; Activity [11]: 71% |
| CC1COc2c(F)c(F)cc3c(=O)c(C(=O)O)cn1c23 (stereo not given) | 88 |  |
| Cc1cc(C)c2ncc(C(=O)O)c(O)c2c1 | 63 |  |
| O=C(O)c1cnc2ccc(Cl)cc2c1O | 75 |  |
| COc1ccc2ncc(C(=O)O)c(O)c2c1 | 101 |  |
| Cc1c(Cl)ccc2c(O)c(C(=O)O)cnc12 | 15 | IC50 (Casein kinase II [2]): 2000 nM |
| CC(=O)c1ccc2ncc(C(=O)O)c(O)c2c1 | 100 |  |
| O=C(O)c1cnc2ccc(I)cc2c1O | 85 |  |
| O=C(O)c1cnc2cc(C(F)(F)F)ccc2c1O | 78 |  |
| COc1cccc2c(O)c(C(=O)O)cnc12 | 92 |  |
| CC(C)Oc1cccc2c(O)c(C(=O)O)cnc12 | 93 |  |
| Cc1cccc2c(O)c(C(=O)O)cnc12 | 74 |  |
